A selection: hits, their analogues and other compounds. The true share with any hit is near 3.5%.
HIV Env fusion = inhibitors of HIV-1 Env-driven cell-cell fusion, primary screen, HeLa-JRFL effector, CEM21 target cells, luciferase | inhibition, % at 12.3 µM | 1.1% of 360,000 active | AID 651610, 2012;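 active = mean replicate inhibition score of at least 50 and every replicate individually at or above 50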
esBAF inh = Bmi1 luciferase reporter increase in mESCs, primary screen, esBAF inhibitor project, mouse ES cells, Bmi1 luciferase knock-in, single point; 24 h; 100% = twice the neutral-well signal; reporter increase, % at 12.5 µM; 2% of 350,000 active; AID 602393, 2012; in the data active = activation above about 40%;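 also: a rise in the Bmi1 reporter signal indicates esBAF inhibition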
Cneo AK release = Cryptococcus neoformans cell lysis inducers, primary screen, AK release luminescence, single concentration; C. neoformans lysis, adenylate kinase release luminescence, 4 h; normalised: neutral wells 0, clomiphene wells 100; lysis activity, % at 15 µM; 0.2% of 360,000 active; AID 651654, 2012;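 active = mean lysis activity across replicates of at least 80%, whatever share of replicates individually reach that level; inactive = mean lysis activity below 80%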
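Material – log-phase Cryptococcus neoformans yeast cells · Input – 5 × 10^6 yeast cells/mL · Medium – fresh YPD growth medium · Doses – single compound concentration per well · Timing – static 4 h at 37 °C with compound, 1 h detection · Detection – adenylate kinase release luminescence · Read-out – signal increase indicating cell lysis · Control set – Clomiphene as positive lysis control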
MITF act = activators of MITF-driven TRPM1 promoter reporter, primary screen, cell-based, SK-MEL-5, luciferase, single point | SK-MEL-5 TRPM1-promoter luciferase, 24 h; % of positive control, neutral wells = 0 | activation, % at 12.5 µM | 0.75% of 300,000 active;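 active = mean activation of at least 80% with every replicate also reaching 80%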
ERAP1 inh = human ERAP1 aminopeptidase inhibitors, primary screen, biochemical, single point, plate reader; Endoplasmic reticulum aminopeptidase 1 (Homo sapiens), Q9NZ08; recombinant ERAP1, Leu-AMC fluorescence, 60 min; inhibition, % at 10.7 µM; 0.15% of 340,000 active; AID 652197, 2013;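 active = mean replicate inhibition of at least 30%, or all replicates individually reaching that 30% level; inactive = mean below 30% and not every replicate reaching it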
Target sequence (Q9NZ08 whole entry, looked up): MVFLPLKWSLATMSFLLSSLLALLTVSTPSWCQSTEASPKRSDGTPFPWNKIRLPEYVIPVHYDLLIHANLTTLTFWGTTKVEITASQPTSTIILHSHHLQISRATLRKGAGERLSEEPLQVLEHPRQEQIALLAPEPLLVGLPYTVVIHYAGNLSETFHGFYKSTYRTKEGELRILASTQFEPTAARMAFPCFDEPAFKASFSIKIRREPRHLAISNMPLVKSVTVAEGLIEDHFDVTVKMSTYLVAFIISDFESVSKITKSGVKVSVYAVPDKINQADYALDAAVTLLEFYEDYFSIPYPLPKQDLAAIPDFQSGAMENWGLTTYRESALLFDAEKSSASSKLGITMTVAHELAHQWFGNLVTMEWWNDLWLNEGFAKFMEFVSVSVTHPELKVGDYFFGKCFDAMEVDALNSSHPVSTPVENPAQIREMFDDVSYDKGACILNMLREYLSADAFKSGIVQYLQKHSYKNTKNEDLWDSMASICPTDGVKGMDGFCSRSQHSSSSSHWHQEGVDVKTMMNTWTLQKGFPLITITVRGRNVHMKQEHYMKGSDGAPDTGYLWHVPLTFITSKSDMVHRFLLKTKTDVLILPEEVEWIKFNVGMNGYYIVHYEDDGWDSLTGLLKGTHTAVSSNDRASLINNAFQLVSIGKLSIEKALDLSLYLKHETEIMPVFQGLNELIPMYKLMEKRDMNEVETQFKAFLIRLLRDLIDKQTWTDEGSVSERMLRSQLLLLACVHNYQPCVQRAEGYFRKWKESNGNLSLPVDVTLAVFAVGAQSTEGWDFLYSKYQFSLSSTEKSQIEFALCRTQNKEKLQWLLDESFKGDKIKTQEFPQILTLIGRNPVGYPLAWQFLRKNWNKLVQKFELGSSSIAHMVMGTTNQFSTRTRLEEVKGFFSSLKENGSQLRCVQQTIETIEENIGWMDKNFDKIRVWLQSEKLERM
Wnt act = Wnt/beta-catenin pathway activators, primary screen, cell-based, plate reader, single point; AID 743398, 2014; activation, % at 9.35 µM; 1.2% of 300,000 active; Wnt/beta-catenin reporter cell assay, activator; in the data active = activation above about 30%, passing the limit was not always enough
A number is an active result; n = inactive; u = inconclusive; x = not tested or not shown; [ ] = another dose, or the depositor's remark.

SMILES	HIV Env fusion	esBAF inh	Cneo AK release	MITF act	ERAP1 inh	Wnt act
COc1ccc(C)cc1NC(=O)C(c1ccccc1)N1CCN(CC(=O)N2CCOCC2)CC1 (centres undefined)	n	n	n	n	n	n
O=C(CSc1nnc(-c2ccc(F)cc2)o1)NC1CCCCC1	n	x	x	n	n	n
C[C@@H]1CN([C@@H](C)CO)C(=O)Cc2cc(NS(=O)(=O)c3ccccc3)ccc2O[C@H]1CN(C)Cc1ccc(Cl)c(Cl)c1	88[16.7 µM]	n	n	x	n	x
COC(=O)c1ccc(COC(=O)CNC(=O)c2ccc(OC)cc2)cc1	x	68	n	n	n	n
COCC(=O)Nc1ccc2c(c1)C(=O)N(C)[C@H]1CC[C@H](CC(=O)NC3CCCC3)O[C@H]1CO2	57[16.7 µM]	n	n	x	x	x
Cc1ccc2cc(C#N)c(SCC(=O)N3CCCC3)nc2c1	n	n	n	n	n	32.8
CC(C)(C)SC(=O)CC1NS(=O)(=O)OCC1NC(=O)OCC(Cl)(Cl)Cl (centres undefined)	63.2	n	n	n	n	n
O=C(Nc1cccc(F)c1)Nc1ccc2c(c1)OCO2	n	50	n	u	n	u
C[C@@H]1CN([C@H](C)CO)C(=O)c2cc(NS(=O)(=O)c3cccs3)ccc2O[C@@H](C)CCCCO[C@H]1CN(C)C(=O)NC1CCCCC1	n	n	n	x	n	x
CCc1c(C)nc2cc(-c3ccc(Cl)cc3)[nH]n2c1=O	n	56	n	x	n	n
Cc1ccc(/C=C(\C#N)C(=O)Nc2c(C)cccc2C)s1	x	n	x	n	n	n
CC(C)[C@@H](C)NC(=O)N(C)C[C@H]1OCc2ccccc2-c2c(n(C)c3ccccc23)C(=O)N([C@H](C)CO)C[C@@H]1C	x	n	n	x	n	x
CC(C)C#Cc1cnc2c(c1)C(=O)N([C@@H](C)CO)C[C@H](C)[C@@H](CN(C)Cc1ccccc1)O2	n	n	n	x	n	x
Cc1ccccc1CCNC(=O)c1ccc(Cl)c(S(=O)(=O)N2CC(C)OC(C)C2)c1 (centres undefined)	58.7	n	n	n	n	n
Cc1ccc(C)c(NC(=O)CCc2c(C)nn(-c3ccc(N4CCCCC4)nn3)c2C)c1	n	n	n	n	n	n
CC(=O)N/C(=C\c1ccccc1)C(=O)OCC(=O)NC(C)C12CC3CC(CC(C3)C1)C2 (centres undefined)	106	x	x	n	x	n
C[C@@H]1CN([C@H](C)CO)C(=O)c2cc(NC(=O)c3ccncc3)ccc2O[C@@H](C)CCCCO[C@@H]1CN(C)S(=O)(=O)c1ccccc1	n	n	n	x	n	x
Nc1nc(SCc2ccccn2)c2ncn(C3CCCC3)c2n1	x	44	n	n	n	n
O=C(Nc1nccs1)C(Br)C(Br)c1ccccc1 (centres undefined)	n	n	n	n	n	37
CCOC(=O)CC(=O)Nc1ccc(C(=O)OCC)cc1	x	n	n	n	x	x
C/C(Cc1ccccc1)=N\NC(=O)CNC(=O)c1cccc(Cl)c1	n	x	x	n	n	33
C[C@H](O)[C@@H]1C(=O)N2CCc3c([nH]c4cccc(-c5ccccc5)c34)[C@@H]2C[C@@H]1N(C)C(=O)OCc1ccccc1	71	x	x	x	n	n
CN(CC(=O)Nc1ccc(OC(F)(F)F)cc1)C(=O)Cc1cccs1	61.9	n	n	n	n	n
O=C(NC[C@H]1[C@H](c2ccccc2)[C@H](CO)N1C(=O)Cc1cccnc1)C1CCC1	x	n	81.1	x	x	x
COc1cc2sc3cc(NCC[C@@H]4CCCN4C)ccc3c(=O)c2cc1OC	n	53	n	97	n	n
SMILES	HIV Env fusion	esBAF inh	Cneo AK release	MITF act	ERAP1 inh	Wnt act
COC(=O)[C@H](CC(C)C)N(Cc1ccccc1)S(=O)(=O)N(Cc1ccccc1)[C@@H](CC(C)C)C(=O)OC	n	n	n	n	x	n
CCc1ccccc1NC1Nc2cc(C)nn2S1 (centres undefined)	n	x	x	n	n	n
CC(=O)N1[C@H](C(=O)N[C@@H](C)c2ccccc2)[C@@H](CO)[C@@H]2Cn3c(cccc3=O)[C@@H]21	x	n	n	x	n	x
COc1cc(Nc2ncc3c(n2)CCN(C(=O)Nc2ccc(C(C)C)cc2)C3)cc(OC)c1OC	u	n	n	x	n	n
COc1ccc(NC(=O)N(C)C[C@@H]2Oc3ccc(NC(=O)C4CC4)cc3C(=O)N([C@H](C)CO)C[C@H]2C)cc1	n	n	n	x	n	x
CCNC(=O)C[C@H]1CC[C@H]2[C@H](COc3ccc(NC(=O)Nc4cccc(Cl)c4)cc3C(=O)N2C)O1	n	n	n	x	n	x
O=C(C[C@@H]1C[C@@H]2c3cc(NC(=O)C4CCC4)ccc3O[C@@H]2[C@@H](CO)O1)NCC(F)(F)F	89.7[16.7 µM]	n	n	x	n	x
COc1ccc(S(=O)(=O)Nc2ccc3c(c2)C(=O)N([C@H](C)CO)C[C@@H](C)[C@@H](CN(C)C(=O)NC(C)C)OCCCC[C@@H](C)O3)cc1	n	n	n	x	n	x
